From ChEMBL document CHEMBL1149323, “Synthesis and evaluation of dihydropyrroloquinolines that selectively antagonize P-glycoprotein” (J Med Chem, 2004)

How the values were obtained:
Mus musculus [1] = assay: In vivo tumor growth inhibition in mice when administered subcutaneously at a day 5; type: functional; details: in the assay text read “intraperitoneally” for “subcutaneously”
Summary of the method: (§1)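 Balb/c female mice, 6–8 weeks old, with 10^6 JC murine mammary adenocarcinoma cells injected subcutaneously in the right hind quarter. Treatment began once tumors were palpable (day 1), five mice per group. Dosing on days 1, 5 and 9: 100 mg/kg i.p. PGP-4008·HCl with or without 5 mg/kg doxorubicin. Caliper volumes calculated as (L×W²)/2 through day 15; unpaired t-test with Welch correction.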

Mus musculus [2] = assay: In vivo tumor growth inhibition in mice when administered […] at a day 12; type: functional; summary of the method: as §1
Mus musculus [3] = assay: In vivo tumor growth inhibition in mice when […] at a day 15; type: functional; summary of the method: as §1
Mus musculus [4] = assay: In vivo tumor growth inhibition in mice when administered […] at a day 9; type: functional; summary of the method: as §1
Mus musculus [5] = assay: In vivo tumor growth inhibition in mice when […] at a day 1; type: functional; summary of the method: as §1
[6] = Reversal index is the ratio of IC50 in the absence of modulator to that of presence of modulator when combined with 5-Fluorouracil (uM) in T24 cell line; type: functional, T-24
Summary of the method: (§2)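 Cells treated in triplicate for 48 h with graded cytotoxic drug, with or without modulator. Survival quantified by sulforhodamine B absorbance at 570 nm. IC50 of the cytotoxic drug derived with and without modulator; reversal index = IC50 without modulator / IC50 with modulator.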

[7] = Reversal index is the ratio of IC50 in the absence of modulator to that of presence of modulator when combined with vinblastine (nM) in NCI/ADR cell line; type: functional; summary of the method: as §2
[8] = Reversal index is the ratio of IC50 in the absence of modulator to that of presence of modulator when combined with vincristine (nM) in T24 cell line; type: functional, T-24; summary of the method: as §2
[9] = Reversal index is the ratio of IC50 in the absence of modulator to that of presence of modulator when combined with vincristine (nM) in MCF-7 cell line; type: functional, MCF7; summary of the method: as §2
[10] = Reversal index is the ratio of IC50 in the absence of modulator to that of presence of modulator when combined with 5-fluorouracil (uM) in MCF-7/VP cell line; type: functional; summary of the method: as §2
[11] = Reversal index is the ratio of IC50 in the absence of modulator to that of presence of modulator when combined with vinblastine (nM) in T24 cell line; type: functional, T-24; summary of the method: as §2
[12] = Reversal index is the ratio of IC50 in the absence of modulator to that of presence of modulator when combined with vinblastine (nM) in MCF-7/VP cell line; type: functional; summary of the method: as §2
[13] = Reversal index is the ratio of IC50 in the absence of modulator to that of presence of modulator when combined with cisplatin (uM) in T24 cell line; type: functional, T-24; summary of the method: as §2
[14] = Reversal index is the ratio of IC50 in the absence of modulator to that of presence of modulator when combined with vinblastine (nM) in MCF-7 cell line; type: functional, MCF7; summary of the method: as §2
[15] = Reversal index is the ratio of IC50 in the absence of modulator to that of presence of modulator when combined with taxol (nM) in MCF-7/VP cell line; type: functional; summary of the method: as §2
[16] = Reversal index is the ratio of IC50 in the absence of modulator to that of presence of modulator when combined with cisplatin (uM) in MCF-7/VP cell line; type: functional; summary of the method: as §2
[17] = Reversal index is the ratio of IC50 in the absence of modulator to that of presence of modulator when combined with vincristine (nM) in P388/ADR cell line; type: functional; summary of the method: as §2
[18] = Reversal index is the ratio of IC50 in the absence of modulator to that of presence of modulator when combined with doxorubicin (uM) in P388/ADR cell line
[19] = Reversal index is the ratio of IC50 in the absence of modulator to that of presence of modulator when combined with cisplatin (uM) in NCI/ADR cell line; type: functional; summary of the method: as §2
[20] = Reversal index is the ratio of IC50 in the absence of modulator to that of presence of modulator when combined with taxol (nM) in MCF-7 cell line; type: functional, MCF7; summary of the method: as §2
[21] = Reversal index is the ratio of IC50 in the absence of modulator to that of presence of modulator when combined with cisplatin (uM) in MCF-7 cell line; type: functional, MCF7; summary of the method: as §2
[22] = Reversal index is the ratio of IC50 in the absence of modulator to that of presence of modulator when combined with 5-Fluorouracil (uM) in MCF-7 cell line; type: functional, MCF7; summary of the method: as §2
[23] = Reversal index is the ratio of IC50 in the absence of modulator to that of presence of modulator when combined with 5-fluorouracil (uM) in P388/ADR cell line; type: functional; summary of the method: as §2
[24] = Reversal index is the ratio of IC50 in the absence of modulator to that of presence of modulator when combined with cisplatin (uM) in P388/ADR cell line; type: functional; summary of the method: as §2
[25] = Reversal index is the ratio of IC50 in the absence of modulator to that of presence of modulator when combined with vincristine (nM) in MCF-7/VP cell line; type: functional; summary of the method: as §2
[26] = Reversal index is the ratio of IC50 in the absence of modulator to that of presence of modulator when combined with taxol (nM) in T24 cell line; type: functional, T-24; summary of the method: as §2
[27] = Reversal index is the ratio of IC50 in the absence of modulator to that of presence of modulator when combined with vincristine (nM) in NCI/ADR cell line; type: functional; summary of the method: as §2
[28] = Reversal index is the ratio of IC50 in the absence of modulator to that of presence of modulator when combined with 5-fluorouracil (uM) in NCI/ADR cell line; type: functional; summary of the method: as §2
[29] = Reversal index is the ratio of IC50 in the absence of modulator to that of presence of modulator when combined with taxol (nM) in NCI/ADR cell line; type: functional; summary of the method: as §2
[30] = Reversal index is the ratio of IC50 in the absence of modulator to that of presence of modulator when combined with vinblastine (nM) in P388/ADR cell line; type: functional; summary of the method: as §2
[31] = molecular target: T1, ATP-dependent translocase ABCB1 (Homo sapiens, UniProt P08183); assay: Pgp antagonism was determined percentage of NCI/ADR cells surviving in the absence of vinblastine/percentage of NCI/ADR cells surviving in the presence of vinblastine; type: functional, cell-based
T1 sequence (P08183 whole entry): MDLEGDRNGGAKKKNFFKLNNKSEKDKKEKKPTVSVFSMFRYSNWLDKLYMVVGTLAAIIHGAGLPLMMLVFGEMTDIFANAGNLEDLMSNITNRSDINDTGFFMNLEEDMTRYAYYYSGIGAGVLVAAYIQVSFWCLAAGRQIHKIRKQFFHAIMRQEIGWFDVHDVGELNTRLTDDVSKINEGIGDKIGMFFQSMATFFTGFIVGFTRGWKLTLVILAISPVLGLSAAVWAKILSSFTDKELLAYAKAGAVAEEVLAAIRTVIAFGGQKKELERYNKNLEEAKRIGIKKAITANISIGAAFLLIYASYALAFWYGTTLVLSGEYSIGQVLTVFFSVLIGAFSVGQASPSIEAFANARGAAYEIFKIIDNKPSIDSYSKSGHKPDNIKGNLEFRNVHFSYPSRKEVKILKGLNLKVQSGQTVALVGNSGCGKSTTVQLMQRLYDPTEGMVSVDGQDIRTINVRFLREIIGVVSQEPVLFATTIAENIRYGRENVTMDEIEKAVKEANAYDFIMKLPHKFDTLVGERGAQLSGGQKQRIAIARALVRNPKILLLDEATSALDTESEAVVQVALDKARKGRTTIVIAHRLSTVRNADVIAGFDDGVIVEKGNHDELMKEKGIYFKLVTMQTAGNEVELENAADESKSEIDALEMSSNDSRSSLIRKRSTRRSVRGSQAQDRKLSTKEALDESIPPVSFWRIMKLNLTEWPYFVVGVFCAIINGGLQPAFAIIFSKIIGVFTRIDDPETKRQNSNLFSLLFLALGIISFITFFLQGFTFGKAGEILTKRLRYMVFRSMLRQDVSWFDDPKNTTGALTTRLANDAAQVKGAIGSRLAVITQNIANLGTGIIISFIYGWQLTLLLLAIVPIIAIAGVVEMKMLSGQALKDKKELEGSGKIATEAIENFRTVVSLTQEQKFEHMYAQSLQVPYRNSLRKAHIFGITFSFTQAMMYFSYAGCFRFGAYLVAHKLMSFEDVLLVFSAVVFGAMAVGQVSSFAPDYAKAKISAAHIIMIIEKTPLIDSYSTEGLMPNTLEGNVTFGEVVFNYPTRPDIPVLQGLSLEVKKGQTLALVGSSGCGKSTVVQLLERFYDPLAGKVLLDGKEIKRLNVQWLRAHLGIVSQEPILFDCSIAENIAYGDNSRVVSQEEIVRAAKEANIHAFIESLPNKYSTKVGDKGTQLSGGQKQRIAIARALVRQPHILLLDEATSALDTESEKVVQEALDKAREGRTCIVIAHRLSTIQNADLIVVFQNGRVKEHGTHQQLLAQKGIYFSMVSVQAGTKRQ
Summary of the method: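 Modulator at 10 μg/mL tested with or without 50 nM vinblastine for 48 h, in triplicate. Survival read by sulforhodamine B at 570 nm against ethanol (1%) controls. Score = % survival without vinblastine / % survival with vinblastine.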

MCF-7 (Homo sapiens) = assay: Toxicity against MCF-7 cells
MCF7 = assay: Toxicity was determined against of MCF-7 cells at a dose of 10 ug/mL; type: cell-based; details: human
Summary of the method: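 Drug-sensitive MCF-7 cells exposed to 10 μg/mL compound for 48 h, in triplicate, with 1% ethanol solvent controls. Percentage of cells killed = percentage decrease in sulforhodamine B binding (570 nm) relative to control cultures.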

[32] = molecular target: T1, ATP-dependent translocase ABCB1; assay: Compound was evaluated for broad range of antagonistic activity against P-glycoprotein (Pgp) value expressed as IC20; type: functional
[33] = Compound was evaluated for broad range of antagonistic activity against multi drug resistance-related protein (MRP) value expressed as IC20; type: functional; set-up: unit not given here
[34] = Ratio of the Pgp to that of MRP1 was determined; type: functional
[35] = molecular target: Multidrug resistance-associated protein 1 (Homo sapiens, UniProt P33527); assay: MRP1 antagonism was determined percentage of MCF-7/VP cells surviving in the absence of vincristine/percentage of MCF-7/VP cells surviving in the presence of vincristine; type: functional
Multidrug resistance-associated protein 1, sequence (P33527 whole entry): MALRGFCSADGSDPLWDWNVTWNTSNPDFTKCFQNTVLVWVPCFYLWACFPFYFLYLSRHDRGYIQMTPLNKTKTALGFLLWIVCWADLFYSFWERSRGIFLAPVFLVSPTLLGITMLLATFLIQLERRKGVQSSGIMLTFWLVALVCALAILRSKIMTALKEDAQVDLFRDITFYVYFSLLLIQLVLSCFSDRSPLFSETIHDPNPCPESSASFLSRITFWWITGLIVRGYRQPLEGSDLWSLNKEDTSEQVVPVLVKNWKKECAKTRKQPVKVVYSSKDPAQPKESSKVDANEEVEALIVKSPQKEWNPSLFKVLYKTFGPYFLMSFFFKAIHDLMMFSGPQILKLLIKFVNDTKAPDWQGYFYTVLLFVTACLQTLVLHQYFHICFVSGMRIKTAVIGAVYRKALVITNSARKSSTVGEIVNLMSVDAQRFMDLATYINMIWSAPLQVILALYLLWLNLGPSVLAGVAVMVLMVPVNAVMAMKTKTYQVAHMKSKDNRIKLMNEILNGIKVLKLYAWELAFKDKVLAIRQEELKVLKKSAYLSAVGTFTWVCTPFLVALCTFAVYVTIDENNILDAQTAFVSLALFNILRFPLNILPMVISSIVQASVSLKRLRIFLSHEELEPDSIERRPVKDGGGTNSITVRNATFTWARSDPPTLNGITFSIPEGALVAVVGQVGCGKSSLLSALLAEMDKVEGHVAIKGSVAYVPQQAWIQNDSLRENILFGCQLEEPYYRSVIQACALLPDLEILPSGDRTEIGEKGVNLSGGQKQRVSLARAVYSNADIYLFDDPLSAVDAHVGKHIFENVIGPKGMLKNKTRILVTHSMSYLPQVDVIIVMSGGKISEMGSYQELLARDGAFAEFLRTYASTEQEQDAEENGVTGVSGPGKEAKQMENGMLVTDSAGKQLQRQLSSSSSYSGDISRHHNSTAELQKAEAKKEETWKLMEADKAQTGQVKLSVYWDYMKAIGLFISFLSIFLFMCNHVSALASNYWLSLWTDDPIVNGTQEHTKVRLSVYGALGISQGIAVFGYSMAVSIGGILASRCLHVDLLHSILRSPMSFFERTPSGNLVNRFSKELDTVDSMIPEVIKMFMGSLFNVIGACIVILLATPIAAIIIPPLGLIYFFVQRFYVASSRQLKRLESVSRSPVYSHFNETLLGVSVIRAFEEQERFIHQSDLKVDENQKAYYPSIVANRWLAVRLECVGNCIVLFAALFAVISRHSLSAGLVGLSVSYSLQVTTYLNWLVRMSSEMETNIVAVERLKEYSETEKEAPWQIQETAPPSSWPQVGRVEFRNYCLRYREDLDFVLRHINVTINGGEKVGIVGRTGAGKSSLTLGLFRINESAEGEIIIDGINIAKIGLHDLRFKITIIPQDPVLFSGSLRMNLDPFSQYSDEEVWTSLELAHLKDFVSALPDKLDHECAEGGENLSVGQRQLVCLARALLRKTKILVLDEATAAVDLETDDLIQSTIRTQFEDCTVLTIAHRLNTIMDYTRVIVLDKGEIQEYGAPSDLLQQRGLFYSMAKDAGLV
Summary of the method: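 MCF-7/VP cells in RPMI 1640 with 10% FBS. Modulator at 10 μg/mL tested with or without 1 nM vincristine for 48 h, in triplicate. Sulforhodamine B read-out at 570 nm. Score = % survival without vincristine / % survival with vincristine; a score above 1.0 indicates chemosensitization.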

Mus musculus [36] = assay: Volume of the first compartment after intraperitoneal administration of 100 mg/kg in mice; details: in vivo, ip
Mus musculus [37] = assay: The second majority of the volume of distribution after intraperitoneal administration of 100 mg/kg in mice; type: ADME, organism-based; set-up: dose 100 mg/kg, route intraperitoneal; details: in vivo, ip
Summary of the method: (§3)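 Female Swiss-Webster mice, 6–8 weeks old, given 100 mg/kg PGP-4008·HCl intraperitoneally. Blood taken by intracardiac puncture under anesthesia at 1–240 min, three animals per time point. Samples precipitated with ice-cold acetonitrile with 2-naphthol internal standard, then HPLC read at 254 nm against a standard curve. Two-compartment model fit.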

Mus musculus [38] = assay: AUMC after intraperitoneal administration of 100 mg/kg in mice; type: ADME, organism-based; set-up: dose 100 mg/kg, route intraperitoneal; details: in vivo, ip; summary of the method: as §3
Mus musculus [39] = assay: Volume of distribution after intraperitoneal administration of 100 mg/kg in mice; type: ADME, organism-based; set-up: dose 100 mg/kg, route intraperitoneal; details: in vivo, ip; summary of the method: as §3
[40] = Reversal index is the ratio of IC50 in the absence of modulator to that of presence of modulator when combined with taxol (nM) in P388/ADR cell line
[41] = Maximum concentration in plasma was determined after intraperitoneal administration of 100 mg/kg in mice; type: ADME, organism-based; set-up: dose 100 mg/kg, route intraperitoneal; details: mouse, ip; summary of the method: as §3
[42] = Plasma clearance rate after intraperitoneal administration of 100 mg/kg in mice; type: ADME, organism-based; set-up: dose 100 mg/kg, route intraperitoneal; details: mouse, ip, read-out: Clp (converted); summary of the method: as §3

Row | SMILES | Tumor volume (Mus musculus [1]) [mm**3] | Tumor volume (Mus musculus [2]) [mm**3] | Tumor volume (Mus musculus [3]) [mm**3] | Tumor volume (Mus musculus [4]) [mm**3] | Tumor volume (Mus musculus [5]) [mm**3] | RI [6] | RI [7] | RI [8] | RI [9] | RI [11] | RI [12] | RI [13] | RI [14] | RI [15] | RI [16] | RI [17] | RI [18] | RI [19] | RI [20] | RI [23] | further results
1 | COc1cccc2c1C(=O)c1c(O)c3c(c(O)c1C2=O)C[C@@](O)(C(=O)CO)C[C@@H]3O[C@H]1C[C@H](N)[C@H](O)[C@H](C)O1.O=C(Cc1ccccc1)Nc1c2c(nc3ccccc13)N(Cc1ccccc1)CC2 | 470 | 560 | 670 | 520 | 390 |  |  |  |  |  |  |  |  |  |  |  |  |  |  |  | 
2 | COc1ccc(CCN(C)CCCC(C#N)(c2ccc(OC)c(OC)c2)C(C)C)cc1OC (centres undefined) |  |  |  |  |  | 1.6 | 173 | 3.7 | 4.6 | 2.7 | 2.4 | 1 | 1.2 | 1.1 | 0.8 | 112 | 1000 | 1.1 | 1.1 | 0.7 | RI [10]: 0.9; RI [21]: 1.1; RI [22]: 0.9; RI [24]: 2; RI [25]: 15; RI [26]: 1.6; RI [27]: 50; RI [28]: 0.9; RI [29]: 106; RI [30]: 61
3 | COc1cccc2c1C(=O)c1c(O)c3c(c(O)c1C2=O)C[C@@](O)(C(=O)CO)C[C@@H]3O[C@H]1C[C@H](N)[C@H](O)[C@H](C)O1 [DOXORUBICIN] | 520 | 1210 | 1680 | 860 | 430 |  |  |  |  |  |  |  |  |  |  |  |  |  |  |  | 
4 | O=C(CN1CCCCC1)Nc1c2c(nc3ccccc13)N(Cc1ccccc1)CC2 |  |  |  |  |  |  |  |  |  |  |  |  |  |  |  |  |  |  |  |  | Ratio [31]: 18; Toxicity (MCF-7 (Homo sapiens)): 14 µM; Toxicity (MCF7): 0%; Activity [32]: 9; Activity [33]: 1; Ratio [34]: 16; Ratio [35]: 1.1
5 | O=C(Cc1ccccc1)Nc1c2c(nc3ccccc13)N(Cc1ccccc1)CC2 | 470 | 1280 | 2000 | 1030 | 380 | 2.6 | 35 | 1.5 | 0.9 | 3.8 | 1.3 | 1.1 | 1.8 | 0.8 | 0.8 | 30 | 200 | 1.2 | 0.9 | 0.7 | Toxicity (MCF-7 (Homo sapiens)): 13 µM; V1 (Mus musculus [36]): 2.3 mL; Activity [32]: 10.7; Activity [33]: 0.7; V2 (Mus musculus [37]): 40.5 mL; AUMC (Mus musculus [38]): 9.4 µg·h²/mL; Vdss (Mus musculus [39]): 43 mL; RI [40]: 202; RI [24]: 1.9; Cmax [41]: 197 µg/mL; RI [25]: 1; RI [26]: 1.2; CL/F [42]: 1.34 mL/min; RI [27]: 18; RI [28]: 1; RI [29]: 70; RI [30]: 63
